Measurements published in ChEMBL document CHEMBL1250451, “Mechanistic insights into a Ca2+-dependent family of alpha-mannosidases in a human gut symbiont” (Nat Chem Biol, 2010).

What was measured:
Assay type in all cases: protein assay
[1] = substrate: OC[C@H]1O[C@H](O[C@H]2[C@H](O)[C@H](O)[C@@H](O)O[C@@H]2CO)[C@@H](O)[C@@H](O)[C@@H]1O; experiment: (§1) Activity of Bacteroides thetaiotaomicron GH92 alpha-mannosidase GH92 alpha-mannosidase 4093 assessed as mannose release after 16 hrs by HPLC
In short: (§2)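 Yeast mannan or ovalbumin (mostly high-mannose N-glycans) at 1 mg ml−1 was incubated with recombinant IMAC-purified enzyme from E. coli. The methods give enzyme at 2 μM and the table footnote gives 1 μM. Buffer was 100 mM sodium HEPES pH 7.0 with 1 mg ml−1 BSA and 2 mM CaCl2. Aliquots were taken at 1 and 16 h and boiled 10 min. Mannose was measured by HPLC and scored by signal: >500 nC +++, 200–500 ++, <200 +.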

[2] = substrate: O=[N+]([O-])c1ccc(O[C@H]2O[C@H](CO)[C@@H](O)[C@H](O)[C@@H]2O)cc1; experiment: as §1; in short: as §2
[3] = substrate: OC[C@H]1O[C@H](O[C@H]2[C@H](O)[C@H](O)[C@@H](O)O[C@@H]2CO)[C@@H](O)[C@@H](O)[C@@H]1O; experiment: (§3) Ratio of Kcat to Km for Bacteroides thetaiotaomicron GH92 alpha-mannosidase GH92 alpha-mannosidase 4093 assessed as mannose release after 16 hrs by HPLC
[4] = substrate: O=[N+]([O-])c1ccc(O[C@H]2O[C@H](CO)[C@@H](O)[C@H](O)[C@@H]2O)cc1; experiment: as §3
[5] = substrate: OC[C@H]1O[C@H](O[C@H]2[C@@H](O)[C@H](O)[C@@H](CO)O[C@@H]2O)[C@@H](O)[C@@H](O)[C@@H]1O; experiment: (§4) Ratio of Kcat to Km for Bacteroides thetaiotaomicron GH92 alpha-mannosidase GH92 alpha-mannosidase 4092 assessed as mannose release after 16 hrs by HPLC
[6] = substrate: O=[N+]([O-])c1ccc(O[C@H]2O[C@H](CO)[C@@H](O)[C@H](O)[C@@H]2O)cc1; experiment: as §4
[7] = substrate: OC[C@H]1O[C@H](O[C@H]2[C@@H](O)[C@H](O)[C@@H](CO)O[C@@H]2O)[C@@H](O)[C@@H](O)[C@@H]1O; experiment: Activity of Bacteroides thetaiotaomicron GH92 alpha-mannosidase GH92 alpha-mannosidase 4092 assessed as mannose release after 16 hrs by HPLC; in short: as §2

| Protein | Km [1] [µM] | kcat [1] [s⁻¹] | Km [2] [µM] | kcat [2] [s⁻¹] | kcat/Km [3] [M⁻¹ s⁻¹] | kcat/Km [4] [M⁻¹ s⁻¹] | kcat/Km [5] [M⁻¹ s⁻¹] | kcat/Km [6] [M⁻¹ s⁻¹] | Km [7] [µM] | kcat [7] [s⁻¹] |
| --- | --- | --- | --- | --- | --- | --- | --- | --- | --- | --- |
| Alpha-1,2-mannosidase family protein (BT_4093) (Bacteroides thetaiotaomicron), Q8A0C8 (protein) MKHKFLFILLFSLVLEGMVTTQAVAGDYVHQVNTLIGTKGTGLTSGYLYPGATYPYGMVQFTPSYFSKRSGFVINQLSGGGCEHMGNFPTFPVKGKLKMSPDNILNYRINVSEEKGHAGYYEAMVQEDIKAKLTVTERTGMASYEYPADQQYGTIIIGGGISATPIEQAAIVITAPNKCEGYAEGGNFCGLRTPYKVYFVAEFDTDAFETGTWKREELMPNTTFAEGEYSGVYFTFDVNKKKNIQYKIGVSYVSVENARENLKAENAEWDFQKIQNQAEAKWNHYLGMIEVEGTNPDRTTQFYTHLYRSFIHPNVCSDVNGEYMGADFRVHKSRSKHYTSFSNWDTYRTQIQLLSMLDPEVASDIVISHQLFAEQSGGSFPRWVMANIETGVMQGDPTPILIANAYAFGARNYDPKPIFKIMRKGAEEPGSKSQDVETRPGLKQYLDKGYYNASIQLEYTSADFAIGQFALHAVGDEFASWRYFHFARSWKNLYNSDTGWLQSRNPDGSWKSLGEDFRESTYKNYFWMVPYDIAGLVEIIGGKEKAEKRLDEFFTRLDAGYNDAWFASGNEPSFHIPWIYNWIGRPYKTQEIINRVLNEQYSSKIDGLPGNDDLGTMGAWYVFACIGLYPEIPGVGGFTVNTPIFSSVKVHLKKGDIVIKGGSEKDIYIKSMKLNGKSYESTWIDWDQLNSGATIEYRTSGKPDMKWGAKVVPPSFP | 35000 | 1.33 | 1300 | 0.0112 | 38.3 | 9.08 |  |  |  |  |
| Alpha-1,2-mannosidase (BT_4092) (Bacteroides thetaiotaomicron), Q8A0C9 (protein) MKKLVYLIIFFLYSTVMNAQLKDLVQYVNTLQGTDSNFGLSYGNTYPTTGMPYGMHMWSAQTGKNGDGFKYMYAVDKIRAFSQSHQCSPWVSDYAVYSFMPMVGELVVNQDARATKFSHDNEIAKPHYYKVTFDNGITTEMAPTTRGVHLRFSYPTTGDAYLVLDGYTDMSEIKIDPAKRQISGWVNNQRFVNDSKSFRNYFVVQFDKPFEDYGVWENQKDEVFPQKLDGAGKGYGAFIKFKKGSKVQAKAASSYISAEQALITLNKELGKDKNLEVTKARGQKTWNEVLNRIVVEGCTDEQMKTFYSCLFRANLFSRKFYERKENGEPYYYSPYNGKIYDGYMYTDNGFWDTFRSQFPLTNILHPTMQGRYMNALLAAQEQCGWLPSWSSPGETGGMLGNHSISLLADAWAKGIRDFDPEKALKAYAHEAMNKGPWGGANGRGFWKEYFQLGYVPYPESMGSSAQTMEYAYDDFCGYQLAKMVGNKHYQEVFARQMYNYKNVFDKSIGFMRGKGVDGKWQEPFDPLEWGGPFCEGNAWHYTWSVFHDVQGLIDLFGSDEKFTTKIDSVFTIPNIIKPGTYGGVIHEMKEMELANMGQYAHGNQPIQHMPYLYCYAGQPWKTQYWVRQIVERLYNSTEKGYPGDEDQGGMSSWYILSSLGIYAVCPGTDEYVIGSPLFKKATITMENGNKFVIEAPENSKENLYIQSATLNGRLLDKNYIHYDDIAEGGVLKFEMGSQPNKERCTSKYAAPFSLSKE |  |  |  |  |  |  | 900 | 1.12 | 2000 | 1.83 |
